Results published in ChEMBL document CHEMBL1821604, “Anticancer activity and cDNA microarray studies of a (RS)-1,2,3,5-tetrahydro-4,1-benzoxazepine-3-yl]-6-chloro-9H-purine, and an acyclic (RS)-O,N-acetalic 6-chloro-7H-purine” (Eur J Med Chem, 2011).

Columns and labels:
Type in all cases: functional
MCF7 [1] = experiment: Down regulation of SNTG1 gene expression in human MCF7 cells at IC50 after 48 hrs by cDNA microarray technique relative to control
HT-29 [2] = experiment: Down regulation of FLJ25476 gene expression in human HT-29 cells at IC50 after 48 hrs by cDNA microarray technique relative to control
Procedure, shortened: (§1)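 Cells (8 × 10⁶) were cultured in DMEM with 10% heat-inactivated FBS at 37 °C under 5% CO₂. They were exposed for 48 h to compound at its IC₅₀, with DMSO-treated parallel cultures as controls (final DMSO ≤0.1% v/v). Total RNA was isolated by trizol/chloroform phase separation, RNeasy column cleanup and on-column DNase, then quantified by OD260/OD280. Expression was profiled by cDNA microarray relative to control.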

HT-29 [3] = experiment: Upregulation of PDGFA gene expression in human HT-29 cells at IC50 after 48 hrs by cDNA microarray technique relative to control
MCF7 [4] = experiment: Down regulation of CHST9 gene expression in human MCF7 cells at IC50 after 48 hrs by cDNA microarray technique relative to control
Procedure, shortened: (§2)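 8 × 10⁶ cells exposed 48 h to compound at its IC50 concentration; total RNA isolated with trizol/chloroform and RNeasy columns including on-column DNase step; RNA quantified by OD 260/280; DMSO-treated cultures as control.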

MCF7 [5] = experiment: Down regulation of CD72 gene expression in human MCF7 cells at IC50 after 48 hrs by cDNA microarray technique relative to control; procedure, shortened: as §2
HT-29 [6] = experiment: Down regulation of TRPA1 gene expression in human HT-29 cells at IC50 after 48 hrs by cDNA microarray technique relative to control
HT-29 [7] = experiment: Down regulation of ALB gene expression in human HT-29 cells at IC50 after 48 hrs by cDNA microarray technique relative to control; procedure, shortened: as §2
MCF7 [8] = experiment: Upregulation of ABCD2 gene expression in human MCF7 cells at IC50 after 48 hrs by cDNA microarray technique relative to control
HT-29 [9] = experiment: Down regulation of GNRHR2 gene expression in human HT-29 cells at IC50 after 48 hrs by cDNA microarray technique relative to control; procedure, shortened: as §1
HT-29 [10] = experiment: Down regulation of ETV1 gene expression in human HT-29 cells at IC50 after 48 hrs by cDNA microarray technique relative to control; procedure, shortened: as §1
MCF7 [11] = experiment: Down regulation of HLA-DOB gene expression in human MCF7 cells at IC50 after 48 hrs by cDNA microarray technique relative to control; procedure, shortened: as §1
HT-29 [12] = experiment: Upregulation of LOC283385 gene expression in human HT-29 cells at IC50 after 48 hrs by cDNA microarray technique relative to control
MCF7 [13] = experiment: Upregulation of FLJ10945 gene expression in human MCF7 cells at IC50 after 48 hrs by cDNA microarray technique relative to control
MCF7 [14] = experiment: Upregulation of PTPNS1 gene expression in human MCF7 cells at IC50 after 48 hrs by cDNA microarray technique relative to control
MCF7 [15] = experiment: Down regulation of ATP1B4 gene expression in human MCF7 cells at IC50 after 48 hrs by cDNA microarray technique relative to control; procedure, shortened: as §2
MCF7 [16] = experiment: Upregulation of NRTN gene expression in human MCF7 cells at IC50 after 48 hrs by cDNA microarray technique relative to control
MCF7 [17] = experiment: Down regulation of MGC42090 gene expression in human MCF7 cells at IC50 after 48 hrs by cDNA microarray technique relative to control
MCF7 [18] = experiment: Down regulation of RAC2 gene expression in human MCF7 cells at IC50 after 48 hrs by cDNA microarray technique relative to control
HT-29 [19] = experiment: Down regulation of PARK2 gene expression in human HT-29 cells at IC50 after 48 hrs by cDNA microarray technique relative to control
MCF7 [20] = experiment: Upregulation of HOXB2 gene expression in human MCF7 cells at IC50 after 48 hrs by cDNA microarray technique relative to control
HT-29 [21] = experiment: Down regulation of KCNJ16 gene expression in human HT-29 cells at IC50 after 48 hrs by cDNA microarray technique relative to control; procedure, shortened: as §1
MCF7 [22] = experiment: Down regulation of ZNF365 gene expression in human MCF7 cells at IC50 after 48 hrs by cDNA microarray technique relative to control
HT-29 [23] = experiment: Down regulation of ANXA6 gene expression in human HT-29 cells at IC50 after 48 hrs by cDNA microarray technique relative to control; procedure, shortened: as §2
HT-29 [24] = experiment: Down regulation of SFRS5 gene expression in human HT-29 cells at IC50 after 48 hrs by cDNA microarray technique relative to control
MCF7 [25] = experiment: Upregulation of CALM1 gene expression in human MCF7 cells at IC50 after 48 hrs by cDNA microarray technique relative to control
HT-29 [26] = experiment: Down regulation of PYCRL gene expression in human HT-29 cells at IC50 after 48 hrs by cDNA microarray technique relative to control
HT-29 [27] = experiment: Down regulation of PRKCABP gene expression in human HT-29 cells at IC50 after 48 hrs by cDNA microarray technique relative to control
MCF7 [28] = experiment: Down regulation of P2RY13 gene expression in human MCF7 cells at IC50 after 48 hrs by cDNA microarray technique relative to control
HT-29 [29] = experiment: Down regulation of HSPA1A gene expression in human HT-29 cells at IC50 after 48 hrs by cDNA microarray technique relative to control; procedure, shortened: as §1
MCF7 [30] = experiment: Down regulation of BIVM gene expression in human MCF7 cells at IC50 after 48 hrs by cDNA microarray technique relative to control; procedure, shortened: as §2
HT-29 [31] = experiment: Down regulation of KELCHL gene expression in human HT-29 cells at IC50 after 48 hrs by cDNA microarray technique relative to control; procedure, shortened: as §1
HT-29 [32] = experiment: Down regulation of SLC22A1 gene expression in human HT-29 cells at IC50 after 48 hrs by cDNA microarray technique relative to control
MCF7 [33] = experiment: Upregulation of CITED1 gene expression in human MCF7 cells at IC50 after 48 hrs by cDNA microarray technique relative to control
MCF7 [34] = experiment: Down regulation of OR8A1 gene expression in human MCF7 cells at IC50 after 48 hrs by cDNA microarray technique relative to control
HT-29 [35] = experiment: Down regulation of HKE2 gene expression in human HT-29 cells at IC50 after 48 hrs by cDNA microarray technique relative to control; procedure, shortened: as §1
HT-29 [36] = experiment: Down regulation of SLC39A7 gene expression in human HT-29 cells at IC50 after 48 hrs by cDNA microarray technique relative to control
MCF7 [37] = experiment: Upregulation of RHOH gene expression in human MCF7 cells at IC50 after 48 hrs by cDNA microarray technique relative to control
HT-29 [38] = experiment: Down regulation of ZNF482 gene expression in human HT-29 cells at IC50 after 48 hrs by cDNA microarray technique relative to control

COC(CN(c1ccccc1CO)S(=O)(=O)c1ccccc1[N+](=O)[O-])n1cnc2ncnc(Cl)c21 (racemic)
fold change (FC) (MCF7 [1]): -2.46
fold change (FC) (HT-29 [2]): -2.11
fold change (FC) (HT-29 [3]): 2.15
fold change (FC) (MCF7 [4]): -2.53
fold change (FC) (MCF7 [5]): -2.17
fold change (FC) (HT-29 [6]): -3.22
fold change (FC) (HT-29 [7]): -2.32
fold change (FC) (MCF7 [8]): 2.25
fold change (FC) (HT-29 [9]): -2.03
fold change (FC) (HT-29 [10]): -2.63
fold change (FC) (MCF7 [11]): -2.26
fold change (FC) (HT-29 [12]): 4.37
fold change (FC) (MCF7 [13]): 2.07
fold change (FC) (MCF7 [14]): 2.89
fold change (FC) (MCF7 [15]): -2.07
fold change (FC) (MCF7 [16]): 4.22
fold change (FC) (MCF7 [17]): -2.03
fold change (FC) (MCF7 [18]): -2.29
fold change (FC) (HT-29 [19]): -2.96
fold change (FC) (MCF7 [20]): 2.74
fold change (FC) (HT-29 [21]): -2.21

O=C(OCC1c2ccccc2-c2ccccc21)N1CC(n2cnc3c(Cl)ncnc32)OCc2ccccc21 (racemic)
fold change (FC) (MCF7 [22]): 2
fold change (FC) (HT-29 [23]): -2.27
fold change (FC) (HT-29 [24]): -2.06
fold change (FC) (MCF7 [25]): 2.99
fold change (FC) (HT-29 [26]): -2.36
fold change (FC) (HT-29 [27]): -2.13
fold change (FC) (MCF7 [28]): -3.05
fold change (FC) (HT-29 [29]): -2.2
fold change (FC) (MCF7 [30]): -2.05
fold change (FC) (HT-29 [31]): -2.02
fold change (FC) (HT-29 [32]): -2.27
fold change (FC) (MCF7 [33]): 2.73
fold change (FC) (MCF7 [34]): -3.03
fold change (FC) (HT-29 [35]): -2
fold change (FC) (HT-29 [36]): -2.19
fold change (FC) (MCF7 [37]): 2.2
fold change (FC) (HT-29 [38]): -2.28
